# ChEMBL document CHEMBL5335799, “Design, Synthesis, and Evaluation of Inhibitors of Hedgehog Acyltransferase” (J Med Chem, 2024)
# What was measured:
# [1] = Apparent permeability across basolateral to apical side in human Caco-2 cells at 10 uM pH 7.4 measured after 2 hrs by LC-MS/MS analysis; format: ADME, cell-based; conditions: caco-2, pH 7.4, 2 h
# In short: (§1)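 Caco-2 cells grown in DMEM with 10% FBS, penicillin and streptomycin for 10 days, then plated; monolayer confluency checked by TEER. Compound at 10 μM (1% DMSO) in HBSS pH 7.4 added to apical or basal wells and incubated 2 h at 37 °C. Lucifer yellow used to confirm membrane integrity afterwards. Both chambers quantified by LC-MS/MS against a matrix-matched standard curve.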
# [2] = Permeability of compound at pH 7.4 by PAMPA assay; format: ADME
# In short: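 Passive diffusion across an artificial membrane of 2% phosphatidylcholine in dodecane. Test compound at 10 μM was incubated 16 h at 30 °C, with donor pH 5, 6.5 or 7.4.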
# [3] = Apparent permeability across apical to basolateral side in human Caco-2 cells at 10 uM pH 7.4 measured after 2 hrs by LC-MS/MS analysis; format: ADME, cell-based; conditions: caco-2, pH 7.4, 2 h; in short: as §1
# [4] = Cytotoxicity against human SHH+ HEK293a cells assessed as cell viability at 12.5 uM measured after 72 hrs by MTS assay relative to control; format: toxicity, cell-based, HEK293-A; conditions: read-out: Activity
# [5] = target: T1, Protein-cysteine N-palmitoyltransferase HHAT (Homo sapiens, UniProt Q5VTY9); experiment: Inhibition of human recombinant HHAT using SHH-FAM peptide as substrate for 30 mins by acylation coupled lipophilic induction of polarization (acyl-cLIP) assay
# In short: (§2)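 DDM-solubilized recombinant HHAT mixed with SHH N-terminal FAM peptide and inhibitor or DMSO in MES buffer pH 6.5 with DTT, TCEP and BSA. Reaction started with palmitoyl-CoA; fluorescence anisotropy followed over 30 min in quadruplicate wells. Initial rates from linear regression were normalized to DMSO and no-enzyme controls.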
# [6] = target: T1, Protein-cysteine N-palmitoyltransferase HHAT; experiment: Inhibition of human recombinant HHAT using SHH-FAM peptide as substrate at 50 uM for 30 mins by acylation coupled lipophilic induction of polarization (acyl-cLIP) assay relative to control; in short: as §2
# [7] = Cytotoxicity against human SHH+ HEK293a cells assessed as cell viability measured after 72 hrs by MTS assay; format: toxicity, cell-based, HEK293-A
# In short: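 HEK293a SHH+ cells seeded at 5000/well and cultured 24 h. They were then exposed 72 h to vehicle, puromycin (2 μg/mL) or compound (0.14–100 μM final) in DMEM with 10% FBS. MTS/PMS added for 3 h at 37 °C and absorbance read at 490 nm. Signal normalized to vehicle and puromycin; CC50 from a variable-slope sigmoidal fit.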
# [8] = Cytotoxicity against human SHH+ HEK293a cells assessed as cell viability at 25 uM measured after 72 hrs by MTS assay relative to control; format: toxicity, cell-based, HEK293-A; conditions: read-out: Activity
# [9] = target: T1, Protein-cysteine N-palmitoyltransferase HHAT; experiment: Inhibition of human recombinant HHAT using SHH-FAM peptide as substrate at 25 uM for 30 mins by acylation coupled lipophilic induction of polarization (acyl-cLIP) assay relative to control; in short: as §2
# [10] = target: T1, Protein-cysteine N-palmitoyltransferase HHAT; experiment: Inhibition of HHAT in human HEK293a SHH+ cells incubated with compound for 24 hrs followed by transferred into SHH-Light2 cells cellular incubated for 48 hrs by Renilla/Firefly luciferase reporter assay; format: cell-based, HEK293-A
# In short: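 HEK293a SHH+ cells (120,000/well) were given compound (0.041–30 μM final) or 0.2% DMSO for 24 h. Conditioned medium was cleared at 1000g and added to SHH-Light2 cells (NIH3T3-derived, Gli-Firefly plus constitutive Renilla) in triplicate wells for 48 h.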
# T1 sequence (Q5VTY9 whole entry): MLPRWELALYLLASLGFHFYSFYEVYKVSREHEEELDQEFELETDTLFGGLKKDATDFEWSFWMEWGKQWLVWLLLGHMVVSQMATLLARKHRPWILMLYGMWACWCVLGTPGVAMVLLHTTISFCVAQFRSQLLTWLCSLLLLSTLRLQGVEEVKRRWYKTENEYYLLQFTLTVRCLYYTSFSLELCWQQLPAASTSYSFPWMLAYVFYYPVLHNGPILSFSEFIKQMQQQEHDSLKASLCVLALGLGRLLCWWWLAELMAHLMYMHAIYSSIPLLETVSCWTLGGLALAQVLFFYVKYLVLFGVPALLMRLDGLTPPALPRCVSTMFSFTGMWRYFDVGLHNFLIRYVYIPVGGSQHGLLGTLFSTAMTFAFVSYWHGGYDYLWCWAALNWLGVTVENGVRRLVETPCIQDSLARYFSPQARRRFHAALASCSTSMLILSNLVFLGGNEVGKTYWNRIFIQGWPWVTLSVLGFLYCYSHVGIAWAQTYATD
smiles,measurement,setting,value
C=CCNCC(=O)N1CCc2sccc2C1COc1ccc(Cl)cc1 (stereo not drawn),permeability,[1],Permeable
same,permeability,[2],Permeable
same,permeability,[3],Permeable
Cc1cccc(C2c3ccsc3CCN2C(=O)NCCCC(C)C)n1 (stereo not drawn),"viability at 72 h, 12.5 µM",[4],32%
same,IC50,[5],42.3 µM
same,inhibition,[6],53%
same,CC50 at 72 h,[7],6.1 µM
same,"viability at 72 h, 25 µM",[8],22%
same,inhibition,[9],31%
COc1ccccc1C1c2ccsc2CCN1C(C)=O (stereo not drawn),inhibition,[6],91%
Cc1cccc([C@@H]2c3ccsc3CCN2C(=O)CNCC(C)C)n1,EC50,[10],> 30 µM
CC(=O)N1CCc2ccccc2C1c1ccccc1 (stereo not drawn),permeability,[2],Permeable
CC(=O)N1CCc2sccc2[C@@H]1c1cccc(C)n1,inhibition,[6],56%
CCC(C)CNCC(=O)N1CCc2sccc2C1c1cccc(C)c1 (stereo not drawn),permeability,[2],Impermeable
c1ccc(C2NCCc3sccc32)cc1 (stereo not drawn),inhibition,[6],16%
CCC(C)CNCC(=O)N1CCc2sccc2C1c1cccc(C)n1 (racemic),permeability,[1],Permeable
same,permeability,[2],Permeable
same,permeability,[3],Permeable
CCC(C)CNCC(=O)N1CCc2sccc2C1c1ccccc1O (stereo not drawn),IC50,[5],4.79 µM
CC(=O)N1CCc2sccc2C1c1ccccc1 (stereo not drawn),permeability,[2],Permeable
CCC(C)CNCC(=O)N1CCc2ccccc2C1c1ccccc1 (stereo not drawn),permeability,[2],Permeable
N[C@@H](Cc1ccccc1)C(=O)N1CCc2sccc2C1c1ccccc1 (stereo partly drawn),inhibition,[6],6%
same,inhibition,[9],3%
